Assay outcomes as filed in PubChem BioAssay.
Sampled rows, rich in hits. Any-hit rate of the full collection: about 0.86%.
ERAP1 HTS inh – human ERAP1 aminopeptidase inhibitors, primary screen, biochemical, single point, plate reader. AID 652197, 2013. inhibition, % at 10.7 µM. recombinant ERAP1, Leu-AMC fluorescence, 60 min. Endoplasmic reticulum aminopeptidase 1 (Homo sapiens), Q9NZ08. 340,000 compounds, 0.15% hits;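 active = mean replicate inhibition of at least 30%, or all replicates individually reaching that 30% level; inactive = mean below 30% and not every replicate reaching it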;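 also: 0% = neutral control wells and 100% = L-leucinethiol positive control wells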
MLL AF4-AF9 inh – inhibitors of AF4 peptide binding to AF9, primary screen, biochemical, AlphaScreen, biotin-AF4 peptide, FLAG-AF9, single point; Protein AF-9 (Homo sapiens), P42568; inhibition, % at 10 µM; 350,000 compounds, 0.47% hits; AID 651704, 2012;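 active = every replicate reaching a set inhibition limit, whatever the replicate mean, cut at about 25% in these data; inconclusive = mean inhibition reaches that limit but some replicates miss it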;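 also: 0% = plate neutral control median and 100% = total signal loss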
S100A4 inh HTS – inhibitors of S100A4-myosin IIA peptide binding, primary screen, biochemical, fluorescence polarization, TAMRA-MyoIIA peptide | Protein S100-A4 (Homo sapiens), P26447 | inhibition, % at 10.7 µM | 360,000 compounds, 0.14% hits;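 active = mean inhibition of at least 70% across replicates, with every replicate also reaching that level; inconclusive = mean inhibition reaches 70% but some replicates fall short; inactive = mean inhibition below 70%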
Target sequence (P26447 whole entry, looked up): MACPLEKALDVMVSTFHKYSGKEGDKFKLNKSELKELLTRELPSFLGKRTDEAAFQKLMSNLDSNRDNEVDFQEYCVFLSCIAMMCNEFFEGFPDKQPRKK
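assay system = human S100A4 monomer with TAMRA-labelled myosin IIA peptide | also added = labelled myosin peptide probe, 5 nM | incubation = 5 min between mix addition and reading | control set = DMSO and TFP controls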
miR-122 sensor – miR-122 Renilla sensor signal increase in Huh7, primary screen, miR-122 inhibitor project, cell-based, single point, plate reader | Huh7 miR-122 Renilla luciferase sensor, 48 h; neutral wells = 0, positive control = 100 | activation (reporter increase), % at 12.5 µM | 340,000 compounds, 0.3% hits | AID 602342, 2012;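 active = mean replicate activation score at least 90 and every replicate individually at or above 90; inconclusive = only one of the two criteria met; inactive = neither criterion met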;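 also: higher luciferase means less miR-122 activity so hits act as miR-122 inhibitors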
Rtt109 HAT inh – inhibitors of C. albicans Rtt109/Vps75 HAT, primary screen, biochemical, ThioGlo CoA-SH fluorescence, plate reader | Histone acetyltransferase RTT109 (Candida albicans (strain SC5314 / ATCC MYA-2876)), … | purified Rtt109/Vps75, 4 h | inhibition, % at 34.9 µM | 330,000 compounds, 0.16% hits;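 active = inhibition of at least 50% in every replicate; inconclusive = best replicate reaches 50% inhibition but some replicates fall short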
Target sequence (Q5AAJ8 whole entry, looked up): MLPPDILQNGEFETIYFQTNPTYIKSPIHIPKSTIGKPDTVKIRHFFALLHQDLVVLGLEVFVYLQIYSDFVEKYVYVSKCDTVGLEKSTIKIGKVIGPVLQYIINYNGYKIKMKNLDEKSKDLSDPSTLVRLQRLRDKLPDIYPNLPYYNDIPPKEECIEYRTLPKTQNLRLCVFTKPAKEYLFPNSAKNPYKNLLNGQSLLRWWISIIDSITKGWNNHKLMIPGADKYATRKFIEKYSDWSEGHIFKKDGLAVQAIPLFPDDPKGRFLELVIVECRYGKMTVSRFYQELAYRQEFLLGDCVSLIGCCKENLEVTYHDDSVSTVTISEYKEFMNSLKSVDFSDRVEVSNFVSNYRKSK
Active calls of the source: *; ? = inconclusive; / = not tested or not shown; ! = not active in a repeat; [ ] = dose if it differs, or a comment.

SMILES	ERAP1 HTS inh	MLL AF4-AF9 inh	S100A4 inh HTS	miR-122 sensor	Rtt109 HAT inh
COc1ccc(-c2ccc3c(c2)[C@H]2[C@H](CCN2C(=O)NC2CCCC2)[C@H](CO)N3C)cc1	2	26*	19	/	/
COc1ccc(NC(=O)Nc2ccc3c(c2)C(=O)N([C@H](C)CO)C[C@@H](C)[C@H](CN(C)Cc2ccc4c(c2)OCO4)OCCCC[C@@H](C)O3)cc1	2	27*	7	-5[16.7 µM]	/
O=C1ON=C(c2ccccc2[N+](=O)[O-])/C1=C/c1cccc([N+](=O)[O-])c1O	65*	-4	4	-6	2
CC[N+](C)(CC)CC(=O)OCC1C(C)C=C(C)CC1C (stereo unspecified)	106*	-5	1	-2	5
CCCN1C[C@@H](C)[C@@H](OC)CN(C)C(=O)c2ccc(NC(=O)C3CC3)cc2OC[C@@H]1C	1	-1	-3	/	/
CCN(Cc1ccc(OC)c(F)c1)C(=O)CCl	3	-1	-5	/	-5
COc1ccc(NC(=O)Nc2ccc3c(c2)[C@H]2C[C@@H](CC(=O)N(C)C)O[C@H](CO)[C@H]2O3)cc1	1	4	1	-1[16.7 µM]	/
CCc1sc(C(=O)Nc2cccc(C(C)=O)c2)cc1C	/	/	/	-3	52*
CN1CCN(S(=O)(=O)c2cccc(C(=O)N(Cc3ccccc3)c3ccccc3)c2)CC1	2	-7	-6	34	56*
COc1ccc(C#Cc2ccc3c(c2)[C@H]2[C@H](CCN2C(=O)c2ccccn2)[C@@H](CO)N3)cc1	1	26*	-6	/	/
COC(=O)c1ccc(CNC(=O)Cn2cnc(C(=O)Nc3ccc(C)c(C)c3)n2)cc1	-5	-3	2	1	3
CCCCCn1c(=N)n(CC(O)COc2ccccc2OC)c2ccccc21 (stereo unspecified)	-9	50*!	6	-13	7
C[C@@H]1CN([C@@H](C)CO)C(=O)c2cccc(NS(=O)(=O)c3ccc(Cl)cc3)c2O[C@H]1CN(C)CC1CC1	-3	0	3	-3[16.7 µM]	/
Cc1c(C)n(CC(O)CNc2ccccc2)c2ccccc12 (stereo unspecified)	1	26*	-5	/	-10
CO[C@H]1CN(C)C(=O)c2ccc(NS(C)(=O)=O)cc2OC[C@H](C)N(C)C[C@H]1C	0	-1	12	-8[16.7 µM]	/
C[C@@H]1CN([C@@H](C)CO)C(=O)c2cccc(NC(=O)Nc3ccc(F)cc3)c2O[C@@H]1CN(C)CC1CC1	-3	-2	0	3[16.7 µM]	/
CCCNC(=O)N1[C@@H]2CN(C(=O)NC(C)C)c3ccccc3[C@@H]2[C@@H]1CO	2	-3	-5	24[16.7 µM]	/
C=CCN1Cc2ccccc2C[C@@]2(COC(c3ccc(OCCCO)cc3)=N2)C1=O	0	3	7	/	/
Cc1ccc(NC(=S)Nc2ccc(F)cc2)cc1C	6	4	-2	25	50*
C[C@@H]1CN([C@@H](C)CO)C(=O)Cc2cc(NC(=O)CCCN(C)C)ccc2O[C@H]1CN(C)Cc1ccc(C(=O)Nc2ccccc2N)cc1	-1	31*	6	/	/
COc1ccc(NC(=O)N(C)C[C@H]2Oc3c(NC(=O)NC4CCCCC4)cccc3C(=O)N([C@H](C)CO)C[C@@H]2C)cc1	4	-2	5	-1[16.7 µM]	-5
CN(C)CCNC(=O)C(=O)c1c(-c2ccccc2)cc2ccccn12	4	0	5	-3	6
